Reference: ChEMBL document CHEMBL4842372, “Discovery of ARD-2585 as an Exceptionally Potent and Orally Active PROTAC Degrader of Androgen Receptor for the Treatment of Advanced Prostate Cancer” (J Med Chem, 2021)
The source made the active and inactive calls. The rule behind the calls is not given here.

Assays:
VCaP [1] = assay: Growth inhibition of human VCaP cells assessed as cell viability by WST-8 assay; assay type: functional, cell-based
[2] = Oral bioavailability in SCID mouse at 3 mg/kg by LC-MS/MS analysis; assay type: ADME, organism-based; settings: in vivo
[3] = biological target: Protein cereblon/Androgen receptor (Homo sapiens, UniProt P10275+Q96SW2); assay: Protac activity at CRBN/AR in human VCaP cells assessed as AR degradation after 24 hrs by Western blot analysis; assay type: cell-based
[4] = biological target: Protein cereblon/Androgen receptor (Homo sapiens, UniProt P10275+Q96SW2, T878A); settings: lncap
LNCaP = assay: Growth inhibition of human LNCaP cells carrying AR T878A mutant assessed as cell viability by WST-8 assay; assay type: functional, cell-based
[5] = Drug distribution in plasma of CB17:SCID mouse xenografted with human VCaP cells at 20 mg/kg, po measured at 24 hrs by LCMS analysis; assay type: ADME, organism-based
In short: (§1)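 Tumor-bearing male CB17 SCID mice (VCaP xenografts) given one 20 mg/kg oral dose in 100% PEG200, three mice per time point; plasma, tumor, liver, kidney, prostate and heart taken at 1, 6 and 24 h; tissues homogenised in water/acetonitrile, protein precipitated with cold acetonitrile, drug quantified by LC–MS/MS; ratios are tissue over plasma level.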

[6] = Drug distribution in tumor of CB17:SCID mouse xenografted with human VCaP cells at 20 mg/kg, po measured at 6 hrs by LCMS analysis; assay type: ADME, organism-based, Neoplasm; settings: read-out: Drug uptake; in short: as §1
[7] = Drug distribution in prostate gland of CB17:SCID mouse xenografted with human VCaP cells at 20 mg/kg, po measured at 24 hrs by LCMS analysis; assay type: ADME, organism-based; settings: read-out: Drug uptake; in short: as §1
[8] = Drug distribution in prostate gland of CB17:SCID mouse xenografted with human VCaP cells at 20 mg/kg, po measured at 6 hrs by LCMS analysis; assay type: ADME, organism-based; settings: read-out: Drug uptake; in short: as §1
[9] = Drug distribution in plasma of CB17:SCID mouse xenografted with human VCaP cells at 20 mg/kg, po measured at 6 hrs by LCMS analysis; assay type: ADME, organism-based; in short: as §1
[10] = Drug distribution in tumor of CB17:SCID mouse xenografted with human VCaP cells at 20 mg/kg, po measured at 24 hrs by LCMS analysis; assay type: ADME, organism-based, Neoplasm; settings: read-out: Drug uptake; in short: as §1
VCaP [11] = assay: Antitumor activity against human VCaP cells xenografted in CB17:SCID mouse assessed as tumor growth inhibition at 40 mg/kg, po treated for 37 days relative to control; assay type: functional; settings: 888 h, time 37 day, read-out: TGI
VCaP [12] = assay: Antitumor activity against human VCaP cells xenografted in CB17:SCID mouse assessed as reduction in AR protein level in tumor at 20 mg/kg, po measured for 6 to 24 hrs by Western blot analysis; assay type: functional, organism-based; settings: time 6-24 hrs
In short: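 VCaP xenografts in male CB17 SCID mice grown to about 200 mm3; single oral gavage dose of 20 mg/kg in 100% PEG200; tumors collected at 6 and 24 h, RIPA lysates blotted for AR with GAPDH as loading control, band intensity normalised to loading control.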

[13] = Volume of distribution at steady state in SCID mouse at 1 mg/kg, iv by LC-MS/MS analysis; assay type: ADME, organism-based; settings: in vivo, read-out: Vdss
In short: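 Male mice were used, three sacrificed per time-point, with 300 μL blood collected and plasma stored at −80 °C. Drug was quantified by a validated LC–MS/MS method on a C18 column with a 0.1% formic acid water/acetonitrile gradient at 0.4 mL/min. PK parameters were derived by noncompartmental analysis.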

VCaP [14] = assay: Antitumor activity against human VCaP cells xenografted in CB17:SCID mouse assessed as reduction in AR protein level in tumor at 10 mg/kg, po for 3 days measured at 6 hrs by Western blot analysis; assay type: functional; settings: 72 h, time 3 day
In short: (§2)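 Male CB17 SCID mice bearing subcutaneous VCaP tumors (5 × 10^6 cells in Matrigel); dosed by oral gavage in 100% PEG200 at 10 mg/kg daily for 3 days; tumors harvested 3, 6 and 24 h post-dose, lysed in RIPA, Western blot for AR with GAPDH loading control, bands quantified by densitometry relative to loading control.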

VCaP [15] = assay: Antitumor activity against human VCaP cells xenografted in CB17:SCID mouse assessed as reduction in AR protein level in tumor at 10 mg/kg, po for 3 days measured at 24 hrs by Western blot analysis; assay type: functional; settings: 72 h, time 3 day; in short: as §2
VCaP [16] = assay: Antitumor activity against human VCaP cells xenografted in CB17:SCID mouse assessed as reduction in AR protein level in tumor at 10 mg/kg, po for 3 days measured at 3 hrs by Western blot analysis; assay type: functional; settings: 72 h, time 3 day; in short: as §2

Protein cereblon/Androgen receptor (Homo sapiens, UniProt P10275+Q96SW2), sequence (P10275 whole entry): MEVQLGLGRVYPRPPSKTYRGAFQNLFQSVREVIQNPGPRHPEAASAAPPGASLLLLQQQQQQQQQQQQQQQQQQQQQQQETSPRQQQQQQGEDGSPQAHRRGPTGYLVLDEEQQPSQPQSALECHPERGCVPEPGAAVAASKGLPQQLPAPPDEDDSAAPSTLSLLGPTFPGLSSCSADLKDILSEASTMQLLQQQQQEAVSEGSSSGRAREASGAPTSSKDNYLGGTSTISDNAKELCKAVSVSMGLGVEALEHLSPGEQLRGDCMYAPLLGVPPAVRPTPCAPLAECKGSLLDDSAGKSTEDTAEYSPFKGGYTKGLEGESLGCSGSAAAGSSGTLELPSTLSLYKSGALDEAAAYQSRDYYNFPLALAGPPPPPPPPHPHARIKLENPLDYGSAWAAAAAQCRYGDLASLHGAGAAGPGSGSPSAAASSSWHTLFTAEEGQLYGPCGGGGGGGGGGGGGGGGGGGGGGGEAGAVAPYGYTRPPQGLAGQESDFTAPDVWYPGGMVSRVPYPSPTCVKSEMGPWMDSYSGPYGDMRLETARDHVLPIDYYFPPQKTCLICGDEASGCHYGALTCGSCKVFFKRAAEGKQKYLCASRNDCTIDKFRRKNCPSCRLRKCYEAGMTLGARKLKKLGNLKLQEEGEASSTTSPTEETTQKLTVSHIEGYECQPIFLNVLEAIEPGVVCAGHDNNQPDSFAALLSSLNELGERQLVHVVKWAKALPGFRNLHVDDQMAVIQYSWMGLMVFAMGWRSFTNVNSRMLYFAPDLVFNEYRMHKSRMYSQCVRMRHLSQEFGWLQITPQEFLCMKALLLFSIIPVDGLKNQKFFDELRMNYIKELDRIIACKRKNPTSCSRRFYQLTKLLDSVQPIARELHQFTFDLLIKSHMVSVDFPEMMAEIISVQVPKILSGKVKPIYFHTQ
Protein cereblon/Androgen receptor (Homo sapiens, UniProt P10275+Q96SW2), sequence (Q96SW2 whole entry): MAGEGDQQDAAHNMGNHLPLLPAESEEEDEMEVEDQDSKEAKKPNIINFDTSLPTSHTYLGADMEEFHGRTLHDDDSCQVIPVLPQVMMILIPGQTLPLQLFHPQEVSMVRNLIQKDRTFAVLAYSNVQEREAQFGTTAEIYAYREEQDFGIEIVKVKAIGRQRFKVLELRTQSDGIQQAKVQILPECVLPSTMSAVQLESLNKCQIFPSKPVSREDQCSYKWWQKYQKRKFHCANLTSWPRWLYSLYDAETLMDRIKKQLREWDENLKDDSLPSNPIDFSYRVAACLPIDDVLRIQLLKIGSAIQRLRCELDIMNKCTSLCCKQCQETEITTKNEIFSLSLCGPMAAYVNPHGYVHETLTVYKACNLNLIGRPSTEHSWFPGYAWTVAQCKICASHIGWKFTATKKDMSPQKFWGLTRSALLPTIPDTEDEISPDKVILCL
Protein cereblon/Androgen receptor (Homo sapiens, UniProt P10275+Q96SW2, T878A), sequence (P10275 whole entry T878A, stated change not applied): as the sequence (P10275 whole entry) above, with T878A counted along it
Protein cereblon/Androgen receptor (Homo sapiens, UniProt P10275+Q96SW2, T878A), sequence (Q96SW2 whole entry, stated change not applied): as the sequence (Q96SW2 whole entry) above

N#Cc1ccc(N[C@H]2CC[C@H](NC(=O)c3ccc(N4CCC(N5CCN(c6ccc7c(c6)C(=O)N(C6CCC(=O)NC6=O)C7=O)CC5)CC4)cc3)CC2)cc1Cl (some centres not stated)
IC50 (VCaP [1]): 16.6 nM

N#Cc1ccc(OC2CCN(C(=O)c3ccc(N4CCC(N5CCN(c6ccc7c(c6)C(=O)N(C6CCC(=O)NC6=O)C7=O)CC5)CC4)cc3)CC2)cc1Cl (configuration not stated)
IC50 (VCaP [1]): > 1000 nM

CN(c1ccc(C#N)c(Cl)c1)[C@H]1CC[C@H](NC(=O)c2ccc(N3CCN(CC4CN(c5ccc6c(c5)C(=O)N(C5CCC(=O)NC5=O)C6=O)C4)CC3)cc2)CC1 (some centres not stated)
F [2]: 30%

N#Cc1ncc(N2C(=O)C3(CCC3)N(c3ccc(C(=O)N4CCN(C5CCN(c6ccc7c(c6)C(=O)N(C6CCC(=O)NC6=O)C7=O)CC5)CC4)c(F)c3)C2=S)cc1C(F)(F)F (configuration not stated)
IC50 (VCaP [1]): > 1000 nM

N#Cc1ccc(O[C@H]2CC[C@H](NC(=O)c3ccc(NCCCCCNc4ccc5c(c4)C(=O)N(C4CCC(=O)NC4=O)C5=O)cc3)CC2)cc1Cl (some centres not stated)
DC50 [3]: 0.2 nM

N#Cc1ccc(O[C@H]2CC[C@H](NC(=O)c3ccc(NCCCCCCNc4ccc5c(c4)C(=O)N(C4CCC(=O)NC4=O)C5=O)cc3)CC2)cc1Cl (some centres not stated)
DC50 [3]: 0.6 nM

CN(c1ccc(C#N)c(Cl)c1)[C@H]1CC[C@H](NC(=O)c2ccc(N3CC(CN4CCN(c5ccc6c(c5)C(=O)N(C5CCC(=O)NC5=O)C6=O)CC4)C3)cc2)CC1 (some centres not stated)
DC50 [4]: 1.9 nM
F [2]: 34%
IC50 (LNCaP): 11.6 nM
IC50 (VCaP [1]): 4.3 nM

N#Cc1ccc(O[C@H]2CC[C@H](NC(=O)c3ccc(N4CCN(CC5CN(c6ccc7c(c6)C(=O)N(C6CCC(=O)NC6=O)C7=O)C5)CC4)cc3)CC2)cc1Cl (some centres not stated)
DC50 [3]: 0.3 nM
IC50 (VCaP [1]): 6.7 nM

CN(c1ccc(C#N)c(Cl)c1)[C@H]1CC[C@H](NC(=O)c2ccc(N3CCC(N4CCN(c5ccc6c(c5)C(=O)N(C5CCC(=O)NC5=O)C6=O)CC4)CC3)cc2)CC1 (some centres not stated)
concentration at 24 h [5]: 65 ng/mL
concentration at 6 h [6]: 306 ng/g
concentration at 24 h [7]: 4 ng/g
F [2]: 44%
concentration at 6 h [8]: 67 ng/g
concentration at 6 h [9]: 208 ng/mL
concentration at 24 h [10]: 137 ng/g

CNC(=O)c1ccc(N2C(=S)N(c3ccc(C#N)c(C(F)(F)F)c3)C(=O)C2(C)C)cc1F [ENZALUTAMIDE]
inhibition in vivo at 40 mg/kg (VCaP [11]): 45%

N#Cc1ccc(O[C@H]2CC[C@H](NC(=O)c3ccc(N4CCN(C5CN(c6ccc7c(c6)C(=O)N(C6CCC(=O)NC6=O)C7=O)C5)CC4)cc3)CC2)cc1Cl (some centres not stated)
DC50 [3]: 0.1 nM

CC(O)(CS(=O)(=O)c1ccc(N2CCN(C3CCN(c4ccc5c(c4)C(=O)N(C4CCC(=O)NC4=O)C5=O)CC3)CC2)cc1)C(=O)Nc1ccc(C#N)c(C(F)(F)F)c1 (configuration not stated)
IC50 (VCaP [1]): > 1000 nM

CN(c1ccc(C#N)c(Cl)c1)[C@H]1CC[C@H](NC(=O)c2ccc(N3CC(N4CCN(c5ccc6c(c5)C(=O)N(C5CCC(=O)NC5=O)C6=O)CC4)C3)cc2)CC1 (some centres not stated)
concentration at 24 h [5]: 106 ng/mL
concentration at 6 h [6]: 129 ng/g
DC50 [4]: 1.3 nM
concentration at 24 h [7]: 123 ng/g
F [2]: 67%
concentration at 6 h [8]: 108 ng/g
IC50 (LNCaP): 21.7 nM
concentration at 6 h [9]: 181 ng/mL
concentration at 24 h [10]: 116 ng/g
IC50 (VCaP [1]): 5.1 nM
inhibition (VCaP [12]): Active

N#Cc1ccc(O[C@@H]2CCCN(C(=O)c3ccc(N4CCC(N5CCN(c6ccc7c(c6)C(=O)N(C6CCC(=O)NC6=O)C7=O)CC5)CC4)cc3)CC2)cc1Cl (some centres not stated)
IC50 (VCaP [1]): > 1000 nM

CN1CCN(c2ccc(C(=O)N[C@H]3CC[C@H](N(C)c4ccc(C#N)c(Cl)c4)CC3)cc2)CC1
IC50 (VCaP [1]): 61 nM

N#Cc1ccc(O[C@H]2CC[C@H](NC(=O)c3ccc(N4CCN(CCNc5ccc6c(c5)C(=O)N(C5CCC(=O)NC5=O)C6=O)CC4)cc3)CC2)cc1Cl (some centres not stated)
DC50 [3]: 0.8 nM

N#Cc1ccc(O[C@H]2CC[C@H](NC(=O)c3ccc(N4CCN(C5CCN(c6ccc7c(c6)C(=O)N(C6CCC(=O)NC6=O)C7=O)CC5)CC4)cc3)CC2)cc1Cl (some centres not stated)
DC50 [3]: 0.3 nM

N#Cc1ccc(O[C@H]2CC[C@H](NC(=O)c3ccc(NCCCCCCCCNc4ccc5c(c4)C(=O)N(C4CCC(=O)NC4=O)C5=O)cc3)CC2)cc1Cl (some centres not stated)
DC50 [3]: 1.5 nM

N#Cc1ccc(O[C@H]2CC[C@H](NC(=O)c3ccc(N4CCC(N5CCN(c6ccc7c(c6)C(=O)N(C6CCC(=O)NC6=O)C7=O)CC5)CC4)cc3)C2)cc1Cl (some centres not stated)
IC50 (VCaP [1]): > 1000 nM

CN(c1ccc(C#N)c(Cl)c1)[C@H]1CC[C@H](NC(=O)c2ccc(N3CCC(CN4CCN(c5ccc6c(c5)C(=O)N(C5CCC(=O)NC5=O)C6=O)CC4)CC3)cc2)CC1 (some centres not stated)
F [2]: 35%

CN(c1ccc(C#N)c(Cl)c1)[C@H]1CC[C@H](NC(=O)c2ccc(N3CCN(C4CCN(c5ccc6c(c5)C(=O)N(C5CCC(=O)NC5=O)C6=O)CC4)CC3)cc2)CC1 (some centres not stated)
concentration at 24 h [5]: 38 ng/mL
concentration at 6 h [6]: 120 ng/g
DC50 [4]: 0.4 nM
Vd [13]: 2.6 L/kg
concentration at 24 h [7]: 83 ng/g
inhibition in vivo at 10 mg/kg (VCaP [14]): 70%
F [2]: 29%
concentration at 6 h [8]: 58 ng/g
IC50 (LNCaP): 22.3 nM
concentration at 6 h [9]: 37 ng/mL
concentration at 24 h [10]: 176 ng/g
IC50 (VCaP [1]): 0.8 nM
inhibition in vivo at 10 mg/kg (VCaP [15]): 20%
inhibition (VCaP [12]): Active
inhibition in vivo at 10 mg/kg (VCaP [16]): 74%

CC1(C)C(=O)N(c2ccc(C#N)c(C(F)(F)F)c2)C(=S)N1c1ccc(C(=O)N2CCN(C3CCN(c4ccc5c(c4)C(=O)N(C4CCC(=O)NC4=O)C5=O)CC3)CC2)c(F)c1 (configuration not stated)
IC50 (VCaP [1]): > 1000 nM

N#Cc1ccc(O[C@H]2CC[C@H](NC(=O)c3ccc(NCCCCCCCNc4ccc5c(c4)C(=O)N(C4CCC(=O)NC4=O)C5=O)cc3)CC2)cc1Cl (some centres not stated)
DC50 [3]: 0.7 nM

N#Cc1ccc(O[C@H]2CC[C@H](NC(=O)c3ccc(N4CCN(CC5CCN(c6ccc7c(c6)C(=O)N(C6CCC(=O)NC6=O)C7=O)CC5)CC4)cc3)CC2)cc1Cl (some centres not stated)
IC50 (VCaP [1]): 2.7 nM

N#Cc1ccc(O[C@H]2CC[C@H](NC(=O)c3ccc(NCCCCCCCCCNc4ccc5c(c4)C(=O)N(C4CCC(=O)NC4=O)C5=O)cc3)CC2)cc1Cl (some centres not stated)
DC50 [3]: 3.2 nM

N#Cc1ccc(O[C@H]2CC[C@H](NC(=O)c3ccc(NCCCCNc4ccc5c(c4)C(=O)N(C4CCC(=O)NC4=O)C5=O)cc3)CC2)cc1Cl (some centres not stated)
DC50 [3]: 1.1 nM

N#Cc1ccc(O[C@H]2CC[C@H](NC(=O)c3ccc(N4CCN(CCCCCNc5ccc6c(c5)C(=O)N(C5CCC(=O)NC5=O)C6=O)CC4)cc3)CC2)cc1Cl (some centres not stated)
DC50 [3]: 0.9 nM

N#Cc1ccc(O[C@H]2CC[C@H](NC(=O)c3ccc(N4CCN(CCCNc5ccc6c(c5)C(=O)N(C5CCC(=O)NC5=O)C6=O)CC4)cc3)CC2)cc1Cl (some centres not stated)
DC50 [3]: 2.7 nM
